Laboratory results taken from ChEMBL document CHEMBL2380209, “Synthesis and pharmacological characterization of 4-substituted-2-aminobicyclo[3.1.0]hexane-2,6-dicarboxylates: identification of new potent and selective metabotropic glutamate 2/3 receptor agonists” (J Med Chem, 2013).

Key:
[1] = biological target: T1, Metabotropic glutamate receptor 2 (Homo sapiens, UniProt Q14416); experiment: Agonist activity at human mGlu2 receptor expressed in golden Syrian hamster AV12 cells coexpressing EAAT1 after 20 mins by HTRF assay; assay type: cell-based
T1 sequence (Q14416 whole entry): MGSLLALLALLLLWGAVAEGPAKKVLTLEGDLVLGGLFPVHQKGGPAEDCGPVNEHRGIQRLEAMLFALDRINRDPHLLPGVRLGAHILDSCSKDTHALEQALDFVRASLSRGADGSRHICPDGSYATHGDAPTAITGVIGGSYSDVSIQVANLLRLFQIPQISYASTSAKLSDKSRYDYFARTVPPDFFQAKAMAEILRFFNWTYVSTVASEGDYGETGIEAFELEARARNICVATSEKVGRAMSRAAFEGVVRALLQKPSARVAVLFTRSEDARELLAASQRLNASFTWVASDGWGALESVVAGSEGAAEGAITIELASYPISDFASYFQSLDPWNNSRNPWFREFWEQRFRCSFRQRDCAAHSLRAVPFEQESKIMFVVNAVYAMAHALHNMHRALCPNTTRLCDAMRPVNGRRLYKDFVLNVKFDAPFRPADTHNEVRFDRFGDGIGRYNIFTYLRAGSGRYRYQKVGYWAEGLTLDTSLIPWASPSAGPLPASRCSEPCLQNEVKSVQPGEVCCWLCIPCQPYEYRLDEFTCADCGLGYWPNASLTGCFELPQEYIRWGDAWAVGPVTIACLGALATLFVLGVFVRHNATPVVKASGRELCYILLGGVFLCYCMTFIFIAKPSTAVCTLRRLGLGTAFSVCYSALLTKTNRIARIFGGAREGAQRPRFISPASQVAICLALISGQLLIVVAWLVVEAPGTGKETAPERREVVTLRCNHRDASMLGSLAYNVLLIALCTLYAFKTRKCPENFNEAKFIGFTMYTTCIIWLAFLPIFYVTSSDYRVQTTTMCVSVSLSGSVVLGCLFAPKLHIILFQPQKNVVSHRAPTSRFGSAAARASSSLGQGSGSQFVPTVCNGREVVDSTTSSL

[2] = biological target: Metabotropic glutamate receptor 8 (Homo sapiens, UniProt O00222); experiment: Agonist activity at human mGlu8 receptor expressed in golden Syrian hamster AV12 cells coexpressing EAAT1 after 20 mins by FLIPR assay; assay type: cell-based
Metabotropic glutamate receptor 8, sequence (O00222 whole entry): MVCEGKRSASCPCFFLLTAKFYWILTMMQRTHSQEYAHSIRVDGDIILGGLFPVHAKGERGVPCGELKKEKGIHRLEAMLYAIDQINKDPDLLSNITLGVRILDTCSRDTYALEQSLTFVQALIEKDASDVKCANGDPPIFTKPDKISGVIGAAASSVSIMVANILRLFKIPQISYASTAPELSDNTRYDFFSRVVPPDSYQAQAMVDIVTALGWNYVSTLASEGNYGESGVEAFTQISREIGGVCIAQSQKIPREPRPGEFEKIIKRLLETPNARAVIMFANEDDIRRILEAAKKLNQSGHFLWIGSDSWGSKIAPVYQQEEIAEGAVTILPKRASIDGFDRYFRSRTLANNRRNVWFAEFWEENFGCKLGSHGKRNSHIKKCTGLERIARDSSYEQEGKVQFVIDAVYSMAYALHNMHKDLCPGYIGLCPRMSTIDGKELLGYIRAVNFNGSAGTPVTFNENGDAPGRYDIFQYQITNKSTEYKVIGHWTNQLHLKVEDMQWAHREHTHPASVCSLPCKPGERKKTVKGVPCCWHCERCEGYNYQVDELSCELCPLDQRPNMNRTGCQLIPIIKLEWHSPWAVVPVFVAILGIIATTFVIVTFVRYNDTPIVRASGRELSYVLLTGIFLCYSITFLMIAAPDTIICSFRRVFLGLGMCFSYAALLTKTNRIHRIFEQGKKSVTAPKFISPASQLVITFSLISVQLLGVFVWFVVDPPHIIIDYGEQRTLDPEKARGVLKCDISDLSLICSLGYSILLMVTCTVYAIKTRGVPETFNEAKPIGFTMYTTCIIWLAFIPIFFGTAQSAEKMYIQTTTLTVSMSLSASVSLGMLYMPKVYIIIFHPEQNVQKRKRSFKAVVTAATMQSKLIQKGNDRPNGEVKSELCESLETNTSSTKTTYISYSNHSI

[3] = biological target: T2, Metabotropic glutamate receptor 6 (Homo sapiens, UniProt O15303); experiment: Agonist activity at human mGlu6 receptor expressed in golden Syrian hamster AV12 cells coexpressing EAAT1 after 20 mins by FLIPR assay; assay type: cell-based
T2 sequence (O15303 whole entry): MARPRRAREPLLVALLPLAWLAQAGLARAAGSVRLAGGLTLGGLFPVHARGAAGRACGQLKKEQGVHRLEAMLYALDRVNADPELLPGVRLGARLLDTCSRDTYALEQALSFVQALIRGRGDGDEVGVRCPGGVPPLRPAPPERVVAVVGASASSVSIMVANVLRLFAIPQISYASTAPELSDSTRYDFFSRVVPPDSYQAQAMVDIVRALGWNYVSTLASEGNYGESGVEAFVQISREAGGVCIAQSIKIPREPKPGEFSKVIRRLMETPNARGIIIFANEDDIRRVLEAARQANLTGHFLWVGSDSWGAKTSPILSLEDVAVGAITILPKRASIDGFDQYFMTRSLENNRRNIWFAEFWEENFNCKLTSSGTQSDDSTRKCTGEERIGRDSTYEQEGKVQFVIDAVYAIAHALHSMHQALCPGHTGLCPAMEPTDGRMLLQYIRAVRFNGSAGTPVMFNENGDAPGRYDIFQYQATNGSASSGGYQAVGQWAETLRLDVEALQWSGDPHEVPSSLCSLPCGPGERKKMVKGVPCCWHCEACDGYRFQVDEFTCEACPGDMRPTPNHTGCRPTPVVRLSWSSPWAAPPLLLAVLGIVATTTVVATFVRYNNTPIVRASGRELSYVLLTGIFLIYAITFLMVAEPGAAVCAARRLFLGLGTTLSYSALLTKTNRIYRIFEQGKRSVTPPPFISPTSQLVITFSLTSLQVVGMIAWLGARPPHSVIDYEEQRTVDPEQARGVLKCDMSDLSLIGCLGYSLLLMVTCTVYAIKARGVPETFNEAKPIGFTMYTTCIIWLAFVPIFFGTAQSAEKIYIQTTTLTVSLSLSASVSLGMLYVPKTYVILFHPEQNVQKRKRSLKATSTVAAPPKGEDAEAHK

[4] = biological target: T3, Metabotropic glutamate receptor 3 (Homo sapiens, UniProt Q14832); experiment: Agonist activity at human mGlu3 receptor expressed in golden Syrian hamster AV12 cells coexpressing EAAT1 after 20 mins by HTRF assay; assay type: cell-based
T3 sequence (Q14832 whole entry): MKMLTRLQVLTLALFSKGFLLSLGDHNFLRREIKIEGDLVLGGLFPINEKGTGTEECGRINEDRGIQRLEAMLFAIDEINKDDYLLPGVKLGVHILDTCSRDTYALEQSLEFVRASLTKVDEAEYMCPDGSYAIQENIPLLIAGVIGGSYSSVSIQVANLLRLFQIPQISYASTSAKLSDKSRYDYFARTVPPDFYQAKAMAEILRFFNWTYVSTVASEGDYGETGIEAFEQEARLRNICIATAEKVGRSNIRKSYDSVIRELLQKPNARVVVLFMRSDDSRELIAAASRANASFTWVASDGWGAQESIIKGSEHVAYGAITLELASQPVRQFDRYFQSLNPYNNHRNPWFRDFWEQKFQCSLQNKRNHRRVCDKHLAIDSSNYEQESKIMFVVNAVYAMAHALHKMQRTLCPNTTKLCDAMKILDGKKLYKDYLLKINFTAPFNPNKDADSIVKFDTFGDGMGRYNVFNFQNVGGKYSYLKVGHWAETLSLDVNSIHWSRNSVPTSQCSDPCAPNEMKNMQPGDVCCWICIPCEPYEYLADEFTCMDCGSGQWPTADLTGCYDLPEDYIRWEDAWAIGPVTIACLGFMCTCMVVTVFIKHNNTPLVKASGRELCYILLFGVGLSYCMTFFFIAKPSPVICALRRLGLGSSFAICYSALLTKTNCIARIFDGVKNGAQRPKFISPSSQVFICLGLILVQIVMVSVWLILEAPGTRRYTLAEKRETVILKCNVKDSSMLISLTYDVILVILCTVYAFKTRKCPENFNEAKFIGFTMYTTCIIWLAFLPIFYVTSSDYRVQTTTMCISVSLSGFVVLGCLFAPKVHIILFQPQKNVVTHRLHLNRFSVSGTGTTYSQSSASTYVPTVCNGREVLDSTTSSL

[5] = biological target: T3, Metabotropic glutamate receptor 3; experiment: Antagonist activity at human mGlu3 receptor expressed in golden Syrian hamster AV12 cells coexpressing EAAT1 assessed as inhibition of forskolin-stimulated cAMP production after 20 mins by HTRF assay; assay type: functional, cell-based
[6] = biological target: T2, Metabotropic glutamate receptor 6; experiment: Agonist activity at human mGlu6 receptor expressed in golden Syrian hamster AV12 cells coexpressing EAAT1 assessed as inhibition of forskolin-stimulated cAMP production after 20 mins by FLIPR assay
[7] = biological target: T2, Metabotropic glutamate receptor 6; experiment: Antagonist activity at human mGlu6 receptor expressed in golden Syrian hamster AV12 cells coexpressing EAAT1 assessed as inhibition of forskolin-stimulated cAMP production after 20 mins by FLIPR assay relative to control; assay type: functional, cell-based
[8] = biological target: T1, Metabotropic glutamate receptor 2; experiment: Antagonist activity at human mGlu2 receptor expressed in golden Syrian hamster AV12 cells coexpressing EAAT1 assessed as inhibition of forskolin-stimulated cAMP production after 20 mins by HTRF assay; assay type: functional, cell-based
[9] = Half life in Sprague-Dawley rat at 3 mg/kg, iv by LC/MS/MS analysis; assay type: ADME, organism-based; set-up: dose 3 mg/kg, route intravenous; conditions: in vivo
Method in brief: (§1)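 Fasted male Sprague Dawley rats (~250 g) were dosed with an aqueous solution adjusted to pH 7-7.5 with NaOH, by oral gavage (1, 3, 10 mg/kg) or intravenously (3 mg/kg). Serial jugular-catheter blood samples (11-12 per rat) went into EDTA tubes over 24 h. Plasma was extracted by SPE with an analog internal standard and run on an anion-exchange HPLC column, SRM m/z 204.1 > 77.1. Parameters came from noncompartmental analysis and are reported as means.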

[10] = Oral bioavailability in Sprague-Dawley rat at 3 mg/kg up to 24 hrs by LC/MS/MS analysis; assay type: ADME, organism-based; conditions: in vivo; method in brief: as §1
[11] = Tmax in Sprague-Dawley rat at 1 mg/kg, po by LC/MS/MS analysis; assay type: ADME, organism-based; set-up: dose 1 mg/kg, route oral; conditions: in vivo; method in brief: as §1
Rattus norvegicus [12] = experiment: Antipsychotic activity in po dosed Sprague-Dawley rat assessed as decrease in PCP-elicited ambulations administered 2 hrs prior to test measured for 60 mins; assay type: functional
[13] = Tmax in Sprague-Dawley rat at 3 mg/kg, iv by LC/MS/MS analysis; assay type: ADME, organism-based; set-up: dose 3 mg/kg, route intravenous; conditions: in vivo; method in brief: as §1
[14] = Cmax in Sprague-Dawley rat at 3 mg/kg, po up to 24 hrs by LC/MS/MS analysis; assay type: ADME, organism-based; set-up: dose 3 mg/kg, route oral; conditions: in vivo; method in brief: as §1
[15] = Clearance in Sprague-Dawley rat at 3 mg/kg, iv up to 24 hrs by LC/MS/MS analysis; assay type: ADME, organism-based; set-up: dose 3 mg/kg, route intravenous; conditions: in vivo; method in brief: as §1
[16] = Volume of distribution at steady state in Sprague-Dawley rat at 3 mg/kg, iv up to 24 hrs by LC/MS/MS analysis; assay type: ADME, organism-based; set-up: dose 3 mg/kg, route intravenous; conditions: in vivo, read-out: Vdss; method in brief: as §1
[17] = Tmax in Sprague-Dawley rat at 10 mg/kg, po by LC/MS/MS analysis; assay type: ADME, organism-based; set-up: dose 10 mg/kg, route oral; conditions: in vivo; method in brief: as §1
[18] = AUC (0 to 24 hrs) in Sprague-Dawley rat at 3 mg/kg, po by LC/MS/MS analysis; assay type: ADME, organism-based; set-up: time < 24 hr, dose 3 mg/kg, route oral; conditions: plasma; method in brief: as §1
[19] = Cmax in Sprague-Dawley rat at 1 mg/kg, po up to 24 hrs by LC/MS/MS analysis; assay type: ADME, organism-based; set-up: dose 1 mg/kg, route oral; conditions: in vivo; method in brief: as §1
[20] = AUC (0 to 24 hrs) in Sprague-Dawley rat at 1 mg/kg, po by LC/MS/MS analysis; assay type: ADME, organism-based; set-up: time < 24 hr, dose 1 mg/kg, route oral; conditions: plasma; method in brief: as §1
[21] = Half life in Sprague-Dawley rat at 10 mg/kg, po by LC/MS/MS analysis; assay type: ADME, organism-based; set-up: dose 10 mg/kg, route oral; conditions: in vivo; method in brief: as §1
[22] = Half life in Sprague-Dawley rat at 1 mg/kg, po by LC/MS/MS analysis; assay type: ADME, organism-based; set-up: dose 1 mg/kg, route oral; conditions: in vivo; method in brief: as §1
Rattus norvegicus [23] = experiment: Neurotoxicity in Sprague-Dawley rat assessed as impairment of motor coordination at 30 mg/kg, po administered 2 hrs prior to test by rotarod test; assay type: toxicity, organism-based; set-up: dose 30 mg/kg, route oral; conditions: in vivo
Method in brief: (§2)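 Rats were trained to stay on a 4 rpm rotorod for 1 min, with up to four attempts, and were retested 30-60 min later; failures were excluded. Trained rats (8/group) received oral aqueous solution (3, 10 or 30 mg/kg) or vehicle and were retested 120 min later, scored as seconds on the rotorod. One-way ANOVA with Dunnett's test was run against vehicle.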

[24] = Tmax in Sprague-Dawley rat at 3 mg/kg, po by LC/MS/MS analysis; assay type: ADME, organism-based; set-up: dose 3 mg/kg, route oral; conditions: in vivo; method in brief: as §1
[25] = Half life in Sprague-Dawley rat at 3 mg/kg, po by LC/MS/MS analysis; assay type: ADME, organism-based; set-up: dose 3 mg/kg, route oral; conditions: in vivo; method in brief: as §1
Rattus norvegicus [26] = experiment: Neurotoxicity in Sprague-Dawley rat assessed as impairment of motor coordination at 3 to 10 mg/kg, po administered 2 hrs prior to test by rotarod test; assay type: toxicity, organism-based; set-up: dose 3-10 mg/kg, route oral; conditions: in vivo; method in brief: as §2
[27] = Initial plasma concentration in Sprague-Dawley rat at 3 mg/kg, iv by LC/MS/MS analysis; assay type: ADME, organism-based; set-up: dose 3 mg/kg, route intravenous; method in brief: as §1
[28] = AUC (0 to 24 hrs) in Sprague-Dawley rat at 10 mg/kg, po by LC/MS/MS analysis; assay type: ADME, organism-based; set-up: time < 24 hr, dose 10 mg/kg, route oral; conditions: plasma; method in brief: as §1
[29] = AUC (0 to 24 hrs) in Sprague-Dawley rat at 3 mg/kg, iv by LC/MS/MS analysis; assay type: ADME, organism-based; set-up: time < 24 hr, dose 3 mg/kg, route intravenous; conditions: plasma; method in brief: as §1
[30] = Cmax in Sprague-Dawley rat at 10 mg/kg, po up to 24 hrs by LC/MS/MS analysis; assay type: ADME, organism-based; set-up: dose 10 mg/kg, route oral; conditions: in vivo; method in brief: as §1

Compound: N[C@H]1C[C@@](N)(C(=O)O)[C@@H]2[C@@H](C(=O)O)[C@@H]21
- EC50 [1]: 21.2 nM
- EC50 [2]: > 25000 nM
- EC50 [3]: 9370 nM
- EC50 [4]: 24.9 nM

Compound: [N-]=[N+]=N[C@@H]1C[C@@](N)(C(=O)O)[C@@H]2[C@@H](C(=O)O)[C@@H]21
- EC50 [1]: 8.2 nM
- EC50 [2]: 12400 nM
- EC50 [3]: 780 nM
- EC50 [4]: 12.3 nM

Compound: N[C@@]1(C(=O)O)C[C@H](Sc2ccccc2)[C@H]2[C@H](C(=O)O)[C@H]21
- EC50 [1]: 1170 nM
- EC50 [2]: > 25000 nM
- IC50 [5]: 3370 nM
- EC50 [3]: 3250 nM

Compound: C[C@H]1C[C@@](N)(C(=O)O)[C@@H]2[C@@H](C(=O)O)[C@@H]21
- EC50 [1]: 28.6 nM
- EC50 [2]: > 25000 nM
- EC50 [3]: 9280 nM
- EC50 [4]: 166 nM

Compound: N[C@@]1(C(=O)O)C[C@H](O)[C@H]2[C@H](C(=O)O)[C@H]21
- EC50 [1]: 7.5 nM
- EC50 [2]: > 25000 nM
- EC50 [6]: 3040 nM

Compound: N[C@@H]1C[C@@](N)(C(=O)O)[C@@H]2[C@@H](C(=O)O)[C@@H]21
- EC50 [1]: 47.9 nM
- EC50 [2]: > 25000 nM
- EC50 [3]: 11800 nM
- EC50 [4]: 57.1 nM

Compound: N[C@@]1(C(=O)O)CC(=O)[C@H]2[C@H](C(=O)O)[C@H]21
- EC50 [1]: 0.16 nM
- EC50 [2]: 6530 nM
- %max [7]: 100%
- EC50 [4]: 0.11 nM
- EC50 [6]: 1380 nM

Compound: N[C@@]1(C(=O)O)C[C@@H](Sc2ccccc2)[C@H]2[C@H](C(=O)O)[C@H]21
- IC50 [8]: 7020 nM
- EC50 [2]: > 25000 nM
- IC50 [5]: 895 nM
- EC50 [3]: 1270 nM

Compound: CC(=O)N[C@H]1C[C@@](N)(C(=O)O)[C@@H]2[C@@H](C(=O)O)[C@@H]21
- EC50 [1]: 257 nM
- EC50 [2]: 4300 nM
- EC50 [3]: 709 nM
- EC50 [4]: 193 nM

Compound: [N-]=[N+]=N[C@H]1C[C@@](N)(C(=O)O)[C@@H]2[C@@H](C(=O)O)[C@@H]21
- EC50 [1]: 12.2 nM
- EC50 [2]: 12000 nM
- %max [7]: 100%
- EC50 [4]: 23.5 nM
- EC50 [6]: 1890 nM

Compound: CC(=O)N[C@@H]1C[C@@](N)(C(=O)O)[C@@H]2[C@@H](C(=O)O)[C@@H]21
- IC50 [8]: 4990 nM
- EC50 [2]: > 25000 nM
- IC50 [5]: 3390 nM
- EC50 [3]: 6690 nM

Compound: C=C1C[C@@](N)(C(=O)O)[C@H]2[C@@H]1[C@@H]2C(=O)O
- EC50 [1]: 1.3 nM
- EC50 [2]: 1590 nM
- %max [7]: 100%
- EC50 [4]: 15.5 nM
- EC50 [6]: 267 nM

Compound: C[C@@H]1C[C@@](N)(C(=O)O)[C@@H]2[C@@H](C(=O)O)[C@@H]21
- EC50 [1]: 63.6 nM
- EC50 [2]: > 25000 nM
- IC50 [5]: 3420 nM
- EC50 [3]: 7540 nM

Compound: N[C@@]1(C(=O)O)C[C@@H](F)[C@H]2[C@H](C(=O)O)[C@H]21
- half-life [9]: 7.3 h
- bioavailability [10]: 64.4%
- Tmax [11]: 2.5 h
- Activity (Rattus norvegicus [12]): Dose-dependent effect
- ED50 (Rattus norvegicus [12]): 2.08 mg/kg
- Tmax [13]: 0 h
- EC50 [1]: 0.56 nM
- Cmax [14]: 3.94 µM
- clearance [15]: 14.8 mL/min/kg
- Vd [16]: 1.25 L/kg
- Tmax [17]: 2 h
- AUC(0-t) at 24 h [18]: 10.7 µM·h
- Cmax [19]: 0.713 µM
- AUC(0-t) at 24 h [20]: 2.79 µM·h
- half-life [21]: 5.9 h
- EC50 [2]: 11500 nM
- half-life [22]: 2.7 h
- EC50 [3]: 1410 nM
- Activity (Rattus norvegicus [23]): Toxic
- Tmax [24]: 1.8 h
- half-life [25]: 3.5 h
- EC50 [4]: 0.24 nM
- Activity (Rattus norvegicus [26]): Non-toxic
- C0 [27]: 36.7 µM
- AUC(0-t) at 24 h [28]: 23.6 µM·h
- AUC(0-t) at 24 h [29]: 16.7 µM·h
- Cmax [30]: 7.94 µM

Compound: N[C@@]1(C(=O)O)CC[C@H]2[C@H](C(=O)O)[C@H]21
- EC50 [2]: > 25000 nM
- EC50 [3]: 3360 nM
- EC50 [4]: 27.1 nM

Compound: N[C@@]1(C(=O)O)C[C@@H](O)[C@H]2[C@H](C(=O)O)[C@H]21
- EC50 [1]: 7.6 nM
- EC50 [2]: > 25000 nM
- EC50 [3]: 4370 nM
